The source made the active and inactive calls. The rule behind the calls is not given here.
Legend:
[1] = target: Replicase polyprotein 1ab (Severe acute respiratory syndrome coronavirus 2, UniProt P0DTD1); experiment: Inhibition of N-terminal 6His/SUMO-tagged SARS-CoV-2 NSP14 expressed in Escherichia coli Rosetta 2 (DE3) PlysS cells using 5'GpppACCCCCCCCC-Biotin 3' and 3H-SAM as substrates incubated for 30 mins by TopCount scintillation proximity assay
[2] = target: Replicase polyprotein 1ab (Severe acute respiratory syndrome coronavirus 2) (UniProt P0DTD1); experiment: Inhibition of N-terminal 6His/SUMO-tagged SARS-CoV-2 NSP14 expressed in Escherichia coli Rosetta 2 (DE3) PlysS cells using 5'GpppACCCCCCCCC-Biotin 3' and 3H-SAM as substrates at 100 uM incubated for 30 mins by TopCount scintillation proximity assay relative to control
[3] = target: Replicase polyprotein 1ab (Severe acute respiratory syndrome coronavirus 2) (UniProt P0DTD1); experiment: Reversible binding affinity to Cys387 of N-terminal 6His/SUMO-tagged SARS-CoV-2 NSP14 expressed in Escherichia coli Rosetta 2 (DE3) PlysS cells using 5'GpppACCCCCCCCC-Biotin 3' and 3H-SAM as substrates incubated for 2 hrs by mass spectrometry analysis
Procedure, shortened: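 Nsp14 incubated with 20-fold molar excess of compound for 2 h at 20 °C, then taken into 0.1% formic acid. Separated by HPLC on a 5–95% acetonitrile/water gradient and analysed by ESI time-of-flight MS for protein mass shift.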

[4] = target: Replicase polyprotein 1ab (Severe acute respiratory syndrome coronavirus 2) (UniProt P0DTD1); experiment: Reversible covalent inhibition of N-terminal 6His/SUMO-tagged SARS-CoV-2 NSP14 expressed in Escherichia coli Rosetta 2 (DE3) PlysS cells using 5'GpppACCCCCCCCC-Biotin 3' and 3H-SAM as substrates at 10 fold IC50 concentration incubated for 60 mins by rapid dilution method
Procedure, shortened: (§1)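 Jump dilution: Nsp14 at 100-fold its assay concentration (assay level 1.5 nM) preincubated with compound for 1 h at room temperature. Then diluted 100-fold into assay buffer containing RNA substrate and SAM, and recovery of methyltransferase activity monitored.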

[5] = target: Histone-lysine N-methyltransferase EHMT2 (Homo sapiens, UniProt Q96KQ7); experiment: Inhibition of human G9a using biotin-tagged Histone H3 and 3H-SAM as substrate incubated for 1 hrs by TopCount scintillation proximity assay
Chain of Histone-lysine N-methyltransferase EHMT2 (Q96KQ7 whole entry): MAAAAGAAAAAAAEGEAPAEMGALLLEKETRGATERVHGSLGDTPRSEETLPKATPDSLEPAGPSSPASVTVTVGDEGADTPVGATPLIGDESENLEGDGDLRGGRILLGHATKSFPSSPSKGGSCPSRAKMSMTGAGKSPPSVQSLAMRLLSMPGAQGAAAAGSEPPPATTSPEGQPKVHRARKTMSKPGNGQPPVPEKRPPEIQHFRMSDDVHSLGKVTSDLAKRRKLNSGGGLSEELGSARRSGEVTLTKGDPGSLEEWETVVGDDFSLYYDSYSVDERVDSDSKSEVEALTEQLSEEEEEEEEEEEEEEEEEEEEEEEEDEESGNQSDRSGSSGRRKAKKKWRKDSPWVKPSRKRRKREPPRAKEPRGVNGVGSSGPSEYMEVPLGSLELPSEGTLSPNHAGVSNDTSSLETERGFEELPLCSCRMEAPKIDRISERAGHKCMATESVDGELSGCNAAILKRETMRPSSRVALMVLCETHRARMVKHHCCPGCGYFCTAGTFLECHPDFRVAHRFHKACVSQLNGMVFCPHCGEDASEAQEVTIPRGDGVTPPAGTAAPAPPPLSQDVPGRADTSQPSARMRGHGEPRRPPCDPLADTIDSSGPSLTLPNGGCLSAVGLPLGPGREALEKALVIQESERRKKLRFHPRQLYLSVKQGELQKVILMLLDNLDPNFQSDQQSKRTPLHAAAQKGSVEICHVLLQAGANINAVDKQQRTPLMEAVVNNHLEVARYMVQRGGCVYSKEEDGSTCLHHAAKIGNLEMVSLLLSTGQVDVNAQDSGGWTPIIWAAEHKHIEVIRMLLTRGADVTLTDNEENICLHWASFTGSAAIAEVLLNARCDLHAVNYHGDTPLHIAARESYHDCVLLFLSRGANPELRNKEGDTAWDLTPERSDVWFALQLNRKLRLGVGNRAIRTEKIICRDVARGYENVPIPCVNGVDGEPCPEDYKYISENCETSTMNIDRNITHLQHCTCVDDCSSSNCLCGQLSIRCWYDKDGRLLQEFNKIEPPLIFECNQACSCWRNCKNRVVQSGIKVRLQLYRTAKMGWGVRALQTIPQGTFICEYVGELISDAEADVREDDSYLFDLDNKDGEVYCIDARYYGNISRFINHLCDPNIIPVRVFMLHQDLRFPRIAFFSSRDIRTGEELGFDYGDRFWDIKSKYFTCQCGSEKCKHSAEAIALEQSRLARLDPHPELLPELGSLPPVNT
Procedure, shortened: (§2)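 Radiometric concentration–response for IC50, run on panel methyltransferases showing more than 50% inhibition at a 10 μM screen. Triplicate.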

[6] = target: Histone-lysine N-methyltransferase EHMT1 (Homo sapiens, UniProt Q9H9B1); experiment: Inhibition of human GLP using biotin-tagged Histone H3 and 3H-SAM as substrate incubated for 1 hrs by TopCount scintillation proximity assay; procedure, shortened: as §2
Chain of Histone-lysine N-methyltransferase EHMT1 (Q9H9B1 whole entry): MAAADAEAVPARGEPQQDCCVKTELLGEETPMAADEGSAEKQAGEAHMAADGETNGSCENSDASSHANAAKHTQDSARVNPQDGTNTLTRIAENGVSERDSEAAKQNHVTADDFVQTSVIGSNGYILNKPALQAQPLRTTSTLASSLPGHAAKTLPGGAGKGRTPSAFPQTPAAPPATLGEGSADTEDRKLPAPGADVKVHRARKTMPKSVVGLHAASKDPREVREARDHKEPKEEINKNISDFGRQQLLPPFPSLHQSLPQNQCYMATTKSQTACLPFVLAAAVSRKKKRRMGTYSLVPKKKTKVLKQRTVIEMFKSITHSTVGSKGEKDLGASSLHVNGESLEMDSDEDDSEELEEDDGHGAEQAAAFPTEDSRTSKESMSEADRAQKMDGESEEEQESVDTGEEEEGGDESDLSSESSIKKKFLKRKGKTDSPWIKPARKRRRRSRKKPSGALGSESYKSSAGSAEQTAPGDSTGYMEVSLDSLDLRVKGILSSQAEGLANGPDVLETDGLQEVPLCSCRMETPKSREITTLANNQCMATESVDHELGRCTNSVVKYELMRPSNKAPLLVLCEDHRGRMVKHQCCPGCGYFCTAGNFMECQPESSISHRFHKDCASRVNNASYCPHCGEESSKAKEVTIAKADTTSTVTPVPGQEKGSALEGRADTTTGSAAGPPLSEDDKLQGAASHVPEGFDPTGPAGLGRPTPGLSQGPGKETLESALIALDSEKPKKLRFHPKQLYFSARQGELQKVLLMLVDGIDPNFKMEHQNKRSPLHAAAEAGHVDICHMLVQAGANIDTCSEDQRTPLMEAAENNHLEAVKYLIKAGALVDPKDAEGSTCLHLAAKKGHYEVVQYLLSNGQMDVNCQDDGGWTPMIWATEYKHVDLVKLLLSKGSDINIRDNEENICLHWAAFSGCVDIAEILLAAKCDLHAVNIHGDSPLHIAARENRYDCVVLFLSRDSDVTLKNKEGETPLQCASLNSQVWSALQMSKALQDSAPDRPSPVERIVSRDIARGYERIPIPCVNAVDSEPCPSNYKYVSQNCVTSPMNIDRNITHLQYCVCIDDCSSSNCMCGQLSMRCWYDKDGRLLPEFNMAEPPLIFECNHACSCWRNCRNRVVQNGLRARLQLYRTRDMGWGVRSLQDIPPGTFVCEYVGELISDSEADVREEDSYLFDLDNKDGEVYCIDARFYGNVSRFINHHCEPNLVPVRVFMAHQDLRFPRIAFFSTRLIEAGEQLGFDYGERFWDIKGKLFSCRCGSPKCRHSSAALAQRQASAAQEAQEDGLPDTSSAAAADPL

[7] = Aggregation property of the compound in KPi buffer at pH 7.0 assessed as formation of colloid-like particles at 3.8 uM by dynamic light scattering analysis; type: physicochemical; settings: pH 7, 3.8 µM
Procedure, shortened: (§3)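 Compounds diluted as 8-point half-log series in filtered 50 mM KPi, pH 7.0, with 1% v/v DMSO final. Particles detected by dynamic light scattering, triplicate at each concentration. CAC taken as the intersection of separate nonlinear fits to aggregating (>10^6 scattering intensity) and non-aggregating data.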

Bacteria [8] = experiment: Inhibition of beta-lactamase AmpC (unknown origin) at 3.8 uM pre-incubated with compound for 5 mins followed by substrate addition and measured after 1.5 mins by absorbance based plate reader analysis; settings: time 6.5 min
Procedure, shortened: (§4)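 AmpC at 2 nM preincubated 5 min with compound at room temperature in 50 mM KPi, pH 7.0, with 1% v/v DMSO. Started with 50 μM CENTA (read at 405 nm) or 50 μM nitrocefin (read at 490 nm), monitored 1 min 30 s. Initial rate taken as % of DMSO control. Top concentration in triplicate; eight-point half-log curves in triplicate where inhibition exceeded 40%.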

Homo sapiens [9] = organism: Homo sapiens; experiment: Inhibition of MDH (unknown origin) using oxaloacetic acid as substrate at 3.8 uM preincubated with compound for 5 mins followed by substrate addition and measured after 1.5 min in the presence of NADH by absorbance based plate reader analysis; settings: time 6.5 min
Procedure, shortened: (§5)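 MDH assay at room temperature in 50 mM KPi, pH 7.0, with 1% v/v DMSO final. Compound preincubated 5 min with 2 nM enzyme. Reaction started with 200 μM NADH plus 200 μM oxaloacetic acid, and absorbance followed at 340 nm for 1 min 30 s. Initial rate divided by the DMSO control rate. Single top concentration in triplicate; eight-point half-log curves in triplicate where inhibition exceeded 40%.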

Homo sapiens [10] = organism: Homo sapiens; experiment: Inhibition of MDH (unknown origin) using oxaloacetic acid as substrate at 3.8 uM preincubated with compound for 5 mins followed by substrate addition and measured after 1.5 min in the presence of NADH and 0.01% Triton-X 100 by absorbance based plate reader analysis; settings: time 6.5 min
Procedure, shortened: (§6)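 Detergent-reversal MDH assay: 50 mM KPi, pH 7.0, with 1% v/v DMSO and 0.01% v/v Triton X-100. Enzyme at 2 nM preincubated 5 min with compound, then started with 200 μM NADH plus 200 μM oxaloacetate. A340 read for 1 min 30 s, rate normalised to DMSO control. Eight-point half-log curves in triplicate.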

Bacteria [11] = experiment: Inhibition of beta-lactamase AmpC (unknown origin) at 3.8 uM pre-incubated with compound for 5 mins followed by substrate addition and measured after 1.5 mins in the presence of 0.01% Triton-X 100 by absorbance based plate reader analysis
Procedure, shortened: (§7)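 AmpC detergent-reversal assay: 50 mM KPi, pH 7.0, with 1% v/v DMSO and 0.01% v/v Triton X-100. Enzyme at 2 nM preincubated 5 min with compound, then 50 μM CENTA (405 nm) or nitrocefin (490 nm) added. Absorbance followed for 1 min 30 s and rate normalised to DMSO. Eight-point half-log curves in triplicate.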

Bacteria [12] = experiment: Inhibition of beta-lactamase AmpC (unknown origin) pre-incubated with compound for 5 mins followed by substrate addition and measured after 1.5 mins by absorbance based plate reader analysis; settings: time 6.5 min; procedure, shortened: as §4
[13] = target: Replicase polyprotein 1ab (Severe acute respiratory syndrome coronavirus 2) (UniProt P0DTD1); experiment: Non-covalent inhibition of N-terminal 6His/SUMO-tagged SARS-CoV-2 NSP14 expressed in Escherichia coli Rosetta 2 (DE3) PlysS cells using 5'GpppACCCCCCCCC-Biotin 3' and 3H-SAM as substrates at 10 fold IC50 concentration incubated for 60 mins by rapid dilution method; procedure, shortened: as §1
[14] = target: Replicase polyprotein 1ab (Severe acute respiratory syndrome coronavirus 2) (UniProt P0DTD1); experiment: Competitive inhibition of N-terminal 6His/SUMO-tagged SARS-CoV-2 NSP14 expressed in Escherichia coli Rosetta 2 (DE3) PlysS cells using 5'GpppACCCCCCCCC-Biotin 3' and 3H-SAM as substrates at increasing concentration incubated for 30 mins by TopCount scintillation proximity assay
Procedure, shortened: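 Competition pattern read from IC50 shifts. […] Separately, SAM fixed at 1.25 μM (5× Km) with RNA varied up to 0.5 μM (10× Km). A linear rise of IC50 with substrate concentration was taken as competitive inhibition.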

[15] = target: Histone-lysine N-methyltransferase SUV39H1 (Homo sapiens) (UniProt O43463); experiment: Inhibition of human SUV39H1 using Biotin-tagged histone H3 and 3H-SAM as substrate at 6 uM incubated for 1 hrs by TopCount scintillation proximity assay relative to control
[16] = target: T1, Histone-lysine N-methyltransferase, H3 lysine-79 specific (Homo sapiens, UniProt Q8TEK3); experiment: Inhibition of human DOT1L using chicken nucleosome and 3H-SAM as substrate at 6 uM incubated for 1 hrs by TopCount scintillation proximity assay relative to control
Target sequence in this assay (Q8TEK3 whole entry, looked up): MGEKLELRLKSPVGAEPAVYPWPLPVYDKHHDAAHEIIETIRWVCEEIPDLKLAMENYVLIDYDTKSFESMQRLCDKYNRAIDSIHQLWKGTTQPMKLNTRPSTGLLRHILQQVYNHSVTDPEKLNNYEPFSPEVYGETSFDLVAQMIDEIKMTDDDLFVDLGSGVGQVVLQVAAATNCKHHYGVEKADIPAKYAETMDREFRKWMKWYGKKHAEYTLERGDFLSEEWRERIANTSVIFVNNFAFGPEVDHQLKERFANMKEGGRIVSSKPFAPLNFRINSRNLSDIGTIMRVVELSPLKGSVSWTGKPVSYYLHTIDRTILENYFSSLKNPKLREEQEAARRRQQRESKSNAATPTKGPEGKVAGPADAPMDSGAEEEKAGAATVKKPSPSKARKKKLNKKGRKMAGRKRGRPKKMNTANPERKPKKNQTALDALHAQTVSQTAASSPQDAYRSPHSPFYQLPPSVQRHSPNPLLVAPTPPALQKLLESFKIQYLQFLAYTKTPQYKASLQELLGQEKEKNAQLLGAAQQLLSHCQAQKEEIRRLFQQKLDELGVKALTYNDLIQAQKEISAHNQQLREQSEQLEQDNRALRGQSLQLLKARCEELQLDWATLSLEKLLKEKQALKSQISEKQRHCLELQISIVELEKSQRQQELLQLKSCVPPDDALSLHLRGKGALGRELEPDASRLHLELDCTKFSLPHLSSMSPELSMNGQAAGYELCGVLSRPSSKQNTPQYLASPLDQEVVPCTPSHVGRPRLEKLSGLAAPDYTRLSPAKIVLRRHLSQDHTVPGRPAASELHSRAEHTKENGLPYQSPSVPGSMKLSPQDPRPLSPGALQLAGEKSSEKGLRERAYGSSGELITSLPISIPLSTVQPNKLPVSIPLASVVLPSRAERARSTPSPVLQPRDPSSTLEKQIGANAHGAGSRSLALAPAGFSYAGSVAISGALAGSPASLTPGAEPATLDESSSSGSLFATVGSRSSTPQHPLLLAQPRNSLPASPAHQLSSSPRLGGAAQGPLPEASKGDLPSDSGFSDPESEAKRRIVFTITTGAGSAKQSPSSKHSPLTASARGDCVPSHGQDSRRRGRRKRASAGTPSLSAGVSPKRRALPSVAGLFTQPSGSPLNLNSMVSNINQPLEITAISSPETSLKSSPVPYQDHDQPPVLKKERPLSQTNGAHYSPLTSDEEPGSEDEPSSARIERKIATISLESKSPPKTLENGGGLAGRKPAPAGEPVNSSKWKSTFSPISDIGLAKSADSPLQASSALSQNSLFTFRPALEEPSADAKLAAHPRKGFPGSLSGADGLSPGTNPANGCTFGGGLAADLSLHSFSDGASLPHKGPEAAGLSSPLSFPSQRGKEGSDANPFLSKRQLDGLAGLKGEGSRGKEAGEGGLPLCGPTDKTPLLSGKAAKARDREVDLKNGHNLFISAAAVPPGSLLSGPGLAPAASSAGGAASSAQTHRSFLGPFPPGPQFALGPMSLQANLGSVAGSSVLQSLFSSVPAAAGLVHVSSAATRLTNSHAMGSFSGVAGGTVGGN

[17] = target: Histone-lysine N-methyltransferase SMYD3 (Homo sapiens) (UniProt Q9H7B4); experiment: Inhibition of human SMYD3 using biotin-tagged MAP3K2 and 3H-SAM as substrate at 6 uM incubated for 1 hrs by TopCount scintillation proximity assay relative to control
[18] = target: RNA 5'-monophosphate methyltransferase (Homo sapiens) (UniProt Q7Z5W3); experiment: Inhibition of human BCDIN3D using biotin-tagged microRNA-145 and 3H-SAM as substrate at 6 uM incubated for 1 hrs by TopCount scintillation proximity assay relative to control
Chain of RNA 5'-monophosphate methyltransferase (Homo sapiens) (Q7Z5W3 whole entry): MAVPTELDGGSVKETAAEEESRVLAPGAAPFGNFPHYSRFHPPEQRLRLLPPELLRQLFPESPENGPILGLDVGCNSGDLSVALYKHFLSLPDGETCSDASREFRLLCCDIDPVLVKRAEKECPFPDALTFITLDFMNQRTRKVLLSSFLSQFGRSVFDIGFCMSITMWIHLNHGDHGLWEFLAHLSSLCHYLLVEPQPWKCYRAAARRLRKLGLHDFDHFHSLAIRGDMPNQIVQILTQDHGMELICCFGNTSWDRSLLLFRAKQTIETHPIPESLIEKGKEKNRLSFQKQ

[19] = target: T2, Protein arginine N-methyltransferase 3 (Homo sapiens, UniProt O60678); experiment: Inhibition of human PRMT3 using biotin-tagged Histone H4 and 3H-SAM as substrate at 6 uM incubated for 1 hrs by TopCount scintillation proximity assay relative to control
Target sequence in this assay (O60678 2-531 limits assumed): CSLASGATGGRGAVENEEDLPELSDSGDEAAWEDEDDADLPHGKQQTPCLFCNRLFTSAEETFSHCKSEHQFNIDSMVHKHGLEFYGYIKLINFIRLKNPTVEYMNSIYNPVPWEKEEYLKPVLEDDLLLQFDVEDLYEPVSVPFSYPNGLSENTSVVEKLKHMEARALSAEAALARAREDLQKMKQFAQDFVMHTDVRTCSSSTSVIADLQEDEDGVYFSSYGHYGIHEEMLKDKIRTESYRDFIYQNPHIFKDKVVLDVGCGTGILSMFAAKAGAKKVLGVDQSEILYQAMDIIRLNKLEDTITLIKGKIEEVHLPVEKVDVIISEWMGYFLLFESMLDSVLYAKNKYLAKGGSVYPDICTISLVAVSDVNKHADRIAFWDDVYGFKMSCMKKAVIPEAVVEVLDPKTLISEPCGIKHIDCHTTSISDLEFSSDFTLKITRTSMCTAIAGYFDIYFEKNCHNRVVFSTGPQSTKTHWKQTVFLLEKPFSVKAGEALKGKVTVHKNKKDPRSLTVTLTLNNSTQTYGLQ

[20] = target: Protein arginine N-methyltransferase 9 (Homo sapiens) (UniProt Q6P2P2); experiment: Inhibition of human PRMT9 using biotin-tagged SAP145 and 3H-SAM as substrate at 6 uM incubated for 1 hrs by TopCount scintillation proximity assay relative to control
[21] = target: T3, Protein arginine N-methyltransferase 1 (Homo sapiens, UniProt Q99873); experiment: Inhibition of human PRMT1 using biotin-tagged Histone H4 and 3H-SAM as substrate at 6 uM incubated for 1 hrs by TopCount scintillation proximity assay relative to control
[22] = target: T4, Histone-lysine N-methyltransferase 2A (Homo sapiens, UniProt Q03164); experiment: Inhibition of human MLL1 using biotin-tagged Histone H3 and 3H-SAM as substrate at 6 uM incubated for 1 hrs by TopCount scintillation proximity assay relative to control
[23] = target: Histone-lysine N-methyltransferase EHMT1 (Homo sapiens) (UniProt Q9H9B1); experiment: Inhibition of human GLP using biotin-tagged Histone H3 and 3H-SAM as substrate at 6 uM incubated for 1 hrs by TopCount scintillation proximity assay relative to control
Chain of Histone-lysine N-methyltransferase EHMT1 (Homo sapiens) (Q9H9B1 whole entry): as the sequence (Q9H9B1 whole entry) above

[24] = target: Histone-lysine N-methyltransferase SUV39H1 (Homo sapiens, UniProt O43463); experiment: Inhibition of human SUV39H1 using Biotin-tagged histone H3 and 3H-SAM as substrate incubated for 1 hrs by TopCount scintillation proximity assay
Procedure, shortened: (§8)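 Radiometric human methyltransferase assay. Enzymes showing >50% inhibition at a 10 μM single-point screen went on to concentration–response in triplicate to derive IC50.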

[25] = target: T1, Histone-lysine N-methyltransferase, H3 lysine-79 specific; experiment: Inhibition of human DOT1L using chicken nucleosome and 3H-SAM as substrate incubated for 1 hrs by TopCount scintillation proximity assay; procedure, shortened: as §2
Target sequence in this assay (Q8TEK3 whole entry): as the sequence (Q8TEK3 whole entry, looked up) above

[26] = target: Histone-lysine N-methyltransferase SMYD3 (Homo sapiens, UniProt Q9H7B4); experiment: Inhibition of human SMYD3 using biotin-tagged MAP3K2 and 3H-SAM as substrate incubated for 1 hrs by TopCount scintillation proximity assay; procedure, shortened: as §8
[27] = target: RNA 5'-monophosphate methyltransferase (Homo sapiens, UniProt Q7Z5W3); experiment: Inhibition of human BCDIN3D using biotin-tagged microRNA-145 and 3H-SAM as substrate incubated for 1 hrs by TopCount scintillation proximity assay; procedure, shortened: as §2
Chain of RNA 5'-monophosphate methyltransferase (Q7Z5W3 whole entry): as the sequence (Q7Z5W3 whole entry) above

[28] = target: T2, Protein arginine N-methyltransferase 3; experiment: Inhibition of human PRMT3 using biotin-tagged Histone H4 and 3H-SAM as substrate incubated for 1 hrs by TopCount scintillation proximity assay; procedure, shortened: as §2
[29] = target: Protein arginine N-methyltransferase 9 (Homo sapiens, UniProt Q6P2P2); experiment: Inhibition of human PRMT9 using biotin-tagged SAP145 and 3H-SAM as substrate incubated for 1 hrs by TopCount scintillation proximity assay; procedure, shortened: as §2
[30] = target: T3, Protein arginine N-methyltransferase 1; experiment: Inhibition of human PRMT1 using biotin-tagged Histone H4 and 3H-SAM as substrate incubated for 1 hrs by TopCount scintillation proximity assay; procedure, shortened: as §2
[31] = target: T4, Histone-lysine N-methyltransferase 2A; experiment: Inhibition of human MLL1 using biotin-tagged Histone H3 and 3H-SAM as substrate incubated for 1 hrs by TopCount scintillation proximity assay; procedure, shortened: as §2
Homo sapiens [32] = organism: Homo sapiens; experiment: Inhibition of MDH (unknown origin) using oxaloacetic acid as substrate preincubated with compound for 5 mins followed by substrate addition and measured after 1.5 min in the presence of NADH by absorbance based plate reader analysis; settings: time 6.5 min; procedure, shortened: as §5
[33] = Aggregation property of the compound in KPi buffer at pH 7.0 assessed as formation of colloid-like particles by dynamic light scattering analysis; type: physicochemical; procedure, shortened: as §3
Homo sapiens [34] = organism: Homo sapiens; experiment: Inhibition of MDH (unknown origin) using oxaloacetic acid as substrate preincubated with compound for 5 mins followed by substrate addition and measured after 1.5 min in the presence of NADH and 0.01% Triton-X 100 by absorbance based plate reader analysis; settings: time 6.5 min; procedure, shortened: as §6
Bacteria [35] = experiment: Inhibition of beta-lactamase AmpC (unknown origin) pre-incubated with compound for 5 mins followed by substrate addition and measured after 1.5 mins in the presence of 0.01% Triton-X 100 by absorbance based plate reader analysis; settings: time 6.5 min; procedure, shortened: as §7

N#Cc1ccc(NC(=O)c2cc(C=O)n3c2CCCC3)c2cc(O)ccc12
IC50 [1]: 8 µM | inhibition [2]: > 50% | Activity [3]: Active | inhibition [4]: Active | IC50 [5]: 30 µM | IC50 [6]: 14 µM | Activity [7]: Active | inhibition (Bacteria [8]): Active | inhibition (Homo sapiens [9]): Active | inhibition (Homo sapiens [10]): inactive | inhibition (Bacteria [11]): inactive

O=C(COC(=O)c1cc(-c2ccoc2)n[nH]1)Nc1ccc(Br)cc1
inhibition (Bacteria [12]): inactive | inhibition [13]: Active | IC50 [1]: 2.2 µM | inhibition [14]: Active | inhibition [15]: > 50% | inhibition [16]: > 50% | inhibition [17]: > 50% | inhibition [18]: > 50% | inhibition [19]: > 50% | inhibition [20]: > 50% | inhibition [21]: > 50% | inhibition [22]: > 50% | inhibition [23]: > 50% | IC50 [6]: 26 µM | IC50 [24]: 4 µM | IC50 [25]: 7 µM | IC50 [26]: 8 µM | IC50 [27]: 11 µM | IC50 [28]: 11 µM | IC50 [29]: 11 µM | IC50 [30]: 15 µM | IC50 [31]: 16 µM | inhibition (Homo sapiens [32]): Active | Activity [33]: Active | inhibition (Homo sapiens [34]): inactive | inhibition (Bacteria [35]): inactive

Source: ChEMBL document CHEMBL5338825, “Structure-Based Discovery of Inhibitors of the SARS-CoV-2 Nsp14 N7-Methyltransferase” (J Med Chem, 2023)
